These results are taken from ChEMBL document CHEMBL1126620, “Systematic substitution of an oxytocin antagonist with D-amino acids: unexpected high antagonistic potency of the D-Cys6-substituted analogue” (J Med Chem, 1993).

One assay is filed under the species Rattus norvegicus. In words: In vitro competitive antagonist effect of OT contractile action in the rat uterus determined by the rat oxytocic assay in presence of Mg2+. The class given is functional. Particulars: read-out: pA2 (converted). The essentials: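 Isolated rat uterus, oxytocin-induced contraction, bath containing magnesium salts; pA2 (negative log molar antagonist concentration halving agonist response) obtained by Schild method from at least four separate assays.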
Consider `CC[C@H](C)[C@@H]1NC(=O)[C@@H](Cc2c[nH]c3ccccc23)NC(=O)CC2(CCCCC2)SSC[C@@H](C(=O)N2CCC[C@H]2C(=O)N[C@@H](CCCNC(=N)N)C(=O)NCC(N)=O)NC(=O)[C@H](CC(N)=O)NC(=O)[C@@H]([C@H](C)O)NC1=O`, for which the Kb was 11200 nM.

Regarding `CC[C@H](C)[C@@H]1NC(=O)[C@@H](Cc2c[nH]c3ccccc23)NC(=O)CC2(CCCCC2)SSC[C@@H](C(=O)N2CCC[C@H]2C(=O)N[C@H](CCCN=C(N)N)C(=O)NCC(N)=O)NC(=O)[C@H](CC(N)=O)NC(=O)[C@H](CCC(N)=O)NC1=O`, the Kb is 12.3 nM.

As for `CC[C@@H](C)[C@H]1NC(=O)[C@@H](Cc2c[nH]c3ccccc23)NC(=O)CC2(CCCCC2)SSC[C@@H](C(=O)N2CCC[C@H]2C(=O)N[C@@H](CCCN=C(N)N)C(=O)NCC(N)=O)NC(=O)[C@H](CC(N)=O)NC(=O)[C@H](CCC(N)=O)NC1=O`, the Kb is 5890 nM.

For the compound `CC[C@H](C)[C@@H]1NC(=O)[C@@H](Cc2c[nH]c3ccccc23)NC(=O)CC2(CCCCC2)SSC[C@@H](C(=O)N2CCC[C@@H]2C(=O)N[C@@H](CCCN=C(N)N)C(=O)NCC(N)=O)NC(=O)[C@H](CC(N)=O)NC(=O)[C@H](CCC(N)=O)NC1=O`, the Kb is 14.1 nM.

Consider `CC[C@H](C)[C@@H]1NC(=O)[C@@H](Cc2c[nH]c3ccccc23)NC(=O)CC2(CCCCC2)SSC[C@@H](C(=O)N2CCC[C@H]2C(=O)N[C@@H](CCCN=C(N)N)C(=O)NCC(N)=O)NC(=O)[C@H](CC(N)=O)NC(=O)[C@@H](CCCNC(N)=O)NC1=O`, for which the Kb is 3090 nM.

For the compound `CC[C@H](C)[C@H]1NC(=O)[C@@H](Cc2c[nH]c3ccccc23)NC(=O)CC2(CCCCC2)SSC[C@@H](C(=O)N2CCC[C@H]2C(=O)N[C@@H](CCCN=C(N)N)C(=O)NCC(N)=O)NC(=O)[C@H](CC(N)=O)NC(=O)[C@H](CCC(N)=O)NC1=O`, the Kb is 7760 nM.

With `CC[C@H](C)[C@@H]1NC(=O)[C@@H](Cc2c[nH]c3ccccc23)NC(=O)CC2(CCCCC2)SSC(C)(C)[C@H](C(=O)N2CCC[C@H]2C(=O)N[C@@H](CCCNC(=N)N)C(=O)NCC(N)=O)NC(=O)[C@H](CC(N)=O)NC(=O)[C@H](CCC(N)=O)NC1=O`, the Kb was 10.5 nM.

As for `CC[C@H](C)[C@@H]1NC(=O)[C@@H](Cc2c[nH]c3ccccc23)NC(=O)CC2(CCCCC2)SSC[C@@H](C(=O)N2CCC[C@H]2C(=O)N[C@@H](CCCN=C(N)N)C(=O)NCC(N)=O)NC(=O)[C@H](CC(N)=O)NC(=O)[C@@H](CC(N)=O)NC1=O`, the Kb is 3890 nM.

Turning to `CC[C@H](C)[C@@H]1NC(=O)[C@@H](Cc2c[nH]c3ccccc23)NC(=O)CC2(CCCCC2)SSC[C@H](C(=O)N2CCC[C@H]2C(=O)N[C@@H](CCCN=C(N)N)C(=O)NCC(N)=O)NC(=O)[C@H](CC(N)=O)NC(=O)[C@H](CCC(N)=O)NC1=O`, the Kb is 5.13 nM.

In the next assay the test system is Rattus norvegicus. In words: In vivo evaluation for the competitive antagonism of Antidiuretic action in the rat determined by the rat antidiuretic assay. Conditions: Urine, read-out: pA2 (converted).
Take `CC[C@H](C)[C@@H]1NC(=O)[C@@H](Cc2c[nH]c3ccccc23)NC(=O)CC2(CCCCC2)SSC[C@@H](C(=O)N2CCC[C@H]2C(=O)N[C@H](CCCN=C(N)N)C(=O)NCC(N)=O)NC(=O)[C@H](CC(N)=O)NC(=O)[C@H](CCC(N)=O)NC1=O`: the Kb was greater than 2510 nM.

In the case of `CC[C@H](C)[C@@H]1NC(=O)[C@@H](Cc2c[nH]c3ccccc23)NC(=O)CC2(CCCCC2)SSC[C@@H](C(=O)N2CCC[C@H]2C(=O)N[C@@H](CCCN=C(N)N)C(=O)NCC(N)=O)NC(=O)[C@H](CC(N)=O)NC(=O)[C@H](CCC(N)=O)NC1=O`, the Kb is greater than 1260 nM.

On to `CC[C@H](C)[C@@H]1NC(=O)[C@@H](Cc2c[nH]c3ccccc23)NC(=O)CC2(CCCCC2)SSC[C@H](C(=O)N2CCC[C@H]2C(=O)N[C@@H](CCCN=C(N)N)C(=O)NCC(N)=O)NC(=O)[C@H](CC(N)=O)NC(=O)[C@H](CCC(N)=O)NC1=O`, for which the Kb is greater than 501 nM.
